Tested on: MS2 coat protein
Experiment: apparent Kd, MS2 coat protein; higher = weaker binding; RNA-MaP array; FMN 200 µM where present
Procedure, shortened: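 Designs were transcribed by stalled E. coli RNA polymerase on Illumina sequencing-chip clusters. They were titrated with SNAP-549-labelled MS2 coat protein from 0.7 or 1.5 nM, doubling to 3 µM, in 100 mM Tris-HCl pH 7.5, 80 mM KCl, 4 mM MgCl2, BSA, DTT, yeast tRNA and Tween-20, without and then with constant ligand. The apparent Kd is the median of filtered per-cluster fits after normalisation of green signal to red-channel RNA signal and control-cluster median Fmax.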

[1] = designed as: OFF switch for flavin mononucleotide, no ligand
[2] = ligand present: flavin mononucleotide, designed as: OFF switch for flavin mononucleotide
[3] = designed as: ON switch for flavin mononucleotide, no ligand
[4] = ligand present: flavin mononucleotide, designed as: ON switch for flavin mononucleotide

Row | Sequence | apparent Kd [1] [nM] | apparent Kd [2] [nM] | apparent Kd [3] [nM] | apparent Kd [4] [nM]
1 | UGAUAGGACAGAGGAUAUACGUGCUAGAGAUACUAGCAAAGUUUCUUGACAUGAGGAUCACCCAUGUAGAAGGCUGUCCUAUCU | 5.74 | 12.3 | – | –
2 | GUUUUUCCUCAUGUACAUGAGGAACAUGAGGAUCACCCAUGUAGAAGGAAUUCCCUUAAAUUAAGUUAGGAUAUACAUAUAUUU | 107 | 77.4 | – | –
3 | ACGCUUUAUGUAGGAUAUUCAGAGAAAGAGAAAGAAGAAGGACAUGAGGAUCACCCAUGUAAGAAGUAGAUAGAGAUGAUACAU | 76.4 | 66.1 | – | –
4 | UGAUCGAGAGAUCUUAGAUUCUGGUAGGAUAUACAUUAUAAAAGCUUUACAUGAGGAUCACCCAUGUAGAAGGACUAGAGUCUA | – | 7.92 | – | –
5 | AAUAAACUCACAGGAUAUAGCAGAGGUCGCGUAAACUUACAGGCGACGAUGCUAGAAGGGUGACCACAUGAGGAUCACCCAUGU | – | – | 871 | 118
6 | UUUACAUGAGGAUCACCCAUGUUUUGAAAGAUUAGUUUUGGUGAGGAUAUACAUGAUAAAGAAUUGUAGAAGGCACUGGGUACA | – | – | 45.4 | 28.6
7 | CAUUGGUAAGGAUAUGCACCGAUCUCCGAAAGGAGAUCGGUGCAGAAGGUACAUGAGGAUCACCCAUGUUGAUG | 27.1 | 63.9 | – | –
8 | AAGAGCGAUUCUCCCUUCCUACAUGAGGAUCACCCAUGUACGAGAAGGCGCCGCGUAUACAACGGUGAGGAUAUCGUGCGUUAC | 4.45 | 4.98 | – | –
9 | ACAUGAGGAUCACCCAUGUUAUCAGGGACUUCAAUUAUUUCUAGAAGGCUGUUUUCUUGUAAGUCAGAGGAUAUAGAAUUAAAU | 14 | 15.1 | – | –
10 | GAAUAAUUGAUCCAUUUUUAAAACAUGAGGAUCACCCAUGUGCAGGAUAUCGAUAGUUUUAGAUUCGAGAAGGGCAAGAACUGU | 88.2 | 149 | – | –
11 | UAUGUAUUCGUAGGAUAUCCGUUGAGACCGUGUGGAGAAGGACGAACAUGAGGAUCACCCAUGUGUCAUGGUGUAGACAAUUUU | 65.5 | 220 | – | –
12 | AAGUCACAUGAGGAUCACCCAUGUCGUAAACGAUGAGGAUAUAGGAACGAAAGAAAAAAACUAGAAGGUAUAACAA | – | – | 52.2 | 52
13 | AACAAACAUGAGGAUCACCCAUGUCAGGAUAUCGAAACAACAAACAACAAACAACAAACGAGAAGGGACAACAA | 25.6 | 28.3 | – | –
14 | CUUUCGUGAGGAUAUGUGGCUUCGAUCGUGAGAUCGAAAAUACAGAAGGCACAUGAGGAUCACCCAUGUUCCUC | 37.8 | 456 | – | –
15 | ACAUGAGGAUCACCCAUGUAUUACAUGGUUAAGUUUAUUAACAGAAGGCGAAAUUACCACUUUUUCGAGGAUAUGUAUUCUAUU | 35.7 | 60.8 | – | –
16 | AUUUUUUAUGUAGGAUAUGCUUGUGGUAAGAUAGCAGAAGGACAUGAGGAUCACCCAUGUUAAUGAUAGAGAUUUUAUGUUGGU | 38.8 | 58.8 | – | –
17 | GGACGUCACAUAUACAUGAGGAUCACCCAUGUCAAAAGACAUGAGGAUAUGGAUCCUAAUUGGAUCCAGAAGGCAUGGACGUCC | – | – | 832 | 51.9
18 | CGCGAUAGCAUAGGAUAUUGAUACAUGAGGAUCACCCAUGUCAACCAUGAAGCUCGAAUUGUUGACAAGAAGGAUGAGGUCGCG | – | – | 81.3 | 55.3
19 | UAUUAUAUAGAGAAGGACAUGAGGAUCACCCAUGUCGCCGGGCCCGGGAAACCGGGCCCGGCCAUGUAGGAUAUCUAUAUGGUA | 4.96 | 5.86 | – | –
20 | CAAGGUGGAGGAUAUACAUGAGGAUCACCCAUGUAAGGACAAUAAAUAAGAUGAAGAAGUAGAAGGCCACUCAA | 41.4 | 46.3 | – | –
21 | ACAUGAGGAUCACCCAUGUUAUCCGGGACUUCAAUUGUUUCUAGAAGGCUGUCUGCUUGUUAGUCAGAGGAUAUAGAAUCAAAU | 11.4 | 11 | – | –
22 | CACGAUGAUGUAGGAUAUAUGCUGGAAUACAGCAUAGAAGGACAUGAGGAUCACCCAUGUUAAGUGCCUCCAAAUAACAUCGUG | 15.7 | 21.7 | – | –
23 | AUCAGCUCGUCAGGAUAUACGUCACUGCGUCAGCAGUUUGGUAAGAUCACAUGAGGAUCACCCAUGUAGAAGGGACGAGCUGAU | 15.2 | 249 | – | –
24 | AUCCUUAACAAGGAUAUCGGGCGGGAAAUUGUUUGAGAAGGUGUGACAUGAGGAUCACCCAUGUGGCGCGUGGG | 317 | 257 | – | –
25 | CAAAACUGAGGAUAUACAUGAGGAUCACCCAUGUCCAAGGUCCUGGGCGGAUGCUGCUGUAGAAGGCGGAAAGA | 22.4 | 32.4 | – | –
26 | UUGGAGUACGUAGGAUAUGUAGGAUAUUCCUACAUGAGGAUCACCCAUGUUAGCAUGGAAGAAGGACAGAAGGACGUGCUCCAU | – | – | 1120 | 15.1
27 | GCGUCAGGAGGAUAUACAUGAGGAUCACCCAUGUAACACGGGAUAGUAGUAUAGUAGAGUAGAAGGCCUAUAGU | 37.5 | 46 | – | –
28 | CGCUACUGCCAGAAGGACAUGAGGAUCACCCAUGUAGGAUAUGGGUGACGAGGACCAGUGUAGAGAAACUACGCUACAGUAGCG | – | – | 89.4 | 47.5

Row | Sequence | apparent Kd [1] [nM] | apparent Kd [2] [nM] | apparent Kd [3] [nM] | apparent Kd [4] [nM]
29 | GUAGCACAAGCAAAUGUAACAUGAGGAUCACCCAUGUGUUAUGAGGAUAUGGAUGUGAAGUUAAUCCAGAAGGCAUUAUGCUAC | – | – | 25.2 | 13.2
30 | UAUAUUUAUGUAGGAUAUGGUAUACAAAGUAUACCAGAAGGACAUGAGGAUCACCCAUGUAUGAAAUUCCAUAAUUGCCGUGUA | 16.1 | 16.4 | – | –
31 | UGGUGAAGUGUAGGAUAUGGAGAUGGGUUUUGGCCAGAAGGACAUGAGGAUCACCCAUGUGGUAGAGGGUUGGUGGUAGCUCGU | 62.4 | 49.8 | – | –
32 | AAUACACAUGAGGAUCACCCAUGUCAGGAUAUGCGGAAUAAGACUUUGGUCGAUAAAUGUAGAAGGGACGUUUA | 34.3 | 33.4 | – | –
33 | ACAAGAUCAGGAUAUACAUGAGGAUCACCCAUGUAUAUCAAAAAAGGGCCUUCUACAUGUAGAAGGGAUCUUGU | 13.1 | 12.1 | – | –
34 | GAUCUGACAGGAUAUACAUGAGGAUCACCCAUGUACGAGCUAGCGAAAGCUAGCUCAGGUAGAAGGGUCAGAUC | 12.3 | 16.4 | – | –
35 | AGCGUAUGAACAUGAGGAUCACCCAUGUAAACGGAAACGAAUGAGGAUAUCGAUAGCAAAGCUAUCGAGAAGGCAUGGGACGCU | – | – | 159 | 36.4
36 | UUCAGCUUGACAGGAUAUACAUGACUGCGAAAGCAGUCUAUCUUAAUAACAUGAGGAUCACCCAUGUAGAAGGGUCGAGCUGAA | 16.2 | 26.5 | – | –
37 | UGUAAUAUUAUAGGAUAUGGUUACGAUACGUAACCAGAAGGGUGAUUAUACUAUAAUCUAUACAUGAGGAUCACCCAUGUUUAU | – | – | 205 | 110
38 | CGCCUCGUGUCGAACAUGAGGAUCACCCAUGUAAUGGGCACCGAGGAUAUCCCGCUGGCGUUAUGGGAGAAGGCGGUGGAUUUA | 45 | 131 | – | –
39 | GGUACUCAAAGAGUACCAAUACGAACAUGAGGAUCACCCAUGUAGGAUAUGAAAACGCCGGAGUAUCAGAAGGACAUGUGCCUA | 12.6 | 21.3 | – | –
40 | UAUAUAAUUAAGAGCUGGAACUCAACAUGAGGAUCACCCAUGUAGGAUAUCAGCACGAUAAGUGCUGAGAAGGACAUCCAGCUC | 16.6 | 17.8 | – | –
41 | CUUCGUUGUAAGGAUAUCCAGACUCUUCCUGUCGGAGAAGGUACAACAUGAGGAUCACCCAUGUUGCUACAUGG | 25 | 38.7 | – | –
42 | GGAUGCAAGGAGAAGGGCUACUGGUUGAAACCUGCGGCCUCUGGAACAUGAGGAUCACCCAUGUAGCAGGAUAUCCUUACGUGA | 233 | 32.8 | – | –
43 | AAGACACAUGAGGAUCACCCAUGUUAGGAUAUACGCAUGCAUGCAUGCAUGCAUGCAAGUAGAAGGAACCAUGC | 30.5 | 30.6 | – | –
44 | CAGUAAUUCGAAGGAUAUGGUUACAUGAGGAUCACCCAUGUAUUUUUUGUGAUCUUAAAAUUGAUCCAGAAGGUCGAAUUACUG | 177 | 373 | – | –
45 | CGCAAGUAUACAUGAGGAUACAUGAGGAUCACCCAUGUUAUCAGAAGGUACUAUUAGAGAUAGAGUAAGGAUAUGAAAUUUGUG | – | – | 7.88 | 17.3
46 | AAAGUUGGUAGGCCCUCGGAACAUGAGGAUCACCCAUGUAAGGAGGAUAUGCCCGGUACCCGCUGGUAGAAGGCCUUAUAAGAA | 7.46 | 23.5 | – | –
47 | UUUACAUGAGGAUCACCCAUGUAUAGAACGGUUAAUUAAAGUGAGGAUAUACAUAAUUUUAUAUUGUAGAAGGCACUGGGUACA | – | – | 14.3 | 17.5
48 | GCACUGGAUGUAGGAUAUCAGGACGAUAAGUCCUGAGAAGGACAUGAGGAUCACCCAUGUGAAAAUUCCAGUGCAAAUAAUAUA | 13 | 19.1 | – | –
49 | UGAUAGGACAGAGGAUAUACGUGCUAGAGAUACUAGCUAAUAAUCCUUACAUGAGGAUCACCCAUGUAGAAGGCUGUCCUAUCU | 19.5 | 45.5 | – | –
50 | ACAGUAUAUGUAGGAUAUCAUUGGUUAGGUAGGUGAGAAGGGCAUAGUACAUGAGGAUCACCCAUGUGUUGGUCCUCGCAGAAA | 376 | 252 | – | –
51 | AAGAACGCAGGAUAUAUUAAGGGACAAAGAAGGAAGAAUAAACAUGAGGAUCACCCAUGUAGAAGGGCGAAGAA | 60.5 | 58 | – | –
52 | AAGUACCGGUGAGGAUAUUUUUAAUAGAACUUUAUGAUAUACAUGAGGAUCACCCAUGUUACUUUAAAGAAGGCAUCGGAUAAA | 18.3 | 14.6 | – | –
53 | GCCAGUUAUGUAGGAUAUGCGAGGCGAGCCUGAGCAGAAGGACAUGAGGAUCACCCAUGUAUUGCGGUUUAAGUUCUGAUCGCU | 22.2 | 47.2 | – | –
54 | AGUUUACAUGAGGAUCACCCAUGUGAGGAUAUGGAAUCGCUGGCCGUAGCCAGUGGUUCCAGAAGGCGCGUGAU | 99 | 187 | – | –
55 | GCGGUUACGGUUGGCACUUAGCGAGAGGAUAUGGAAAACAAGACAUGAGGAUCACCCAUGUACUAUCAGAAGGCUCGAGCACGC | – | – | 7.76 | 5.8
